Assay results of several laboratories.
Compare with care: the assays were run in different laboratories.
Organism: Leishmania donovani
Effect on: parasite growth

The EC50 of `COc1ccccc1-c1n[nH]c2nc(NC3CCN(C(=O)Cc4ccc(OCCOCCN)cc4)CC3)ncc12` is reported as 26.7 µM (THP-1; intracellular, amastigote).
For `COc1cc(NC(C)CCCNC(=S)NCCCC(C)Nc2cc(OC)cc3ccc(C(C)(C)C)nc23)c2nc(C(C)(C)C)ccc2c1.Cl.Cl` (stereo not drawn), the IC90 was 20 to 31 µg/mL (resazurin; promastigote).
For `Fc1cccc(Nc2nc(-c3ccccn3)nc3ccccc23)c1`, the IC50 was 0.79 µM (imaging; THP-1; intracellular, amastigote).
With `N=C(N)c1ccc(OCCCCCOc2ccc(C(=N)N)cc2)cc1` the IC90 was 8.77 µg/mL (resazurin; 72 h, promastigote).
For `C[C@@H]1[C@H](O)[C@@H](C)/C=C/C=C/C=C/C=C/C=C/C=C/C=C/[C@H](O[C@@H]2O[C@H](C)[C@@H](O)[C@H](N)[C@@H]2O)C[C@@H]2O[C@](O)(C[C@@H](O)C[C@@H](O)[C@H](O)CC[C@@H](O)C[C@@H](O)CC(=O)O[C@H]1C)C[C@H](O)[C@H]2C(=O)O`, the IC90 was 5.4 µM (MTT; 48 h, promastigote).
`COc1ccccc1-c1n[nH]c2nc(N[C@H]3CC[C@H](NS(=O)(=O)CCCOCCOCCNC(=O)OC(C)(C)C)CC3)ncc12` has an EC50 of 1.36 µM (amastigote).
The IC50 of `COc1cc(NC(C)CCCNC(=S)NCCCC(C)Nc2cc(OC)cc3cccnc23)c2ncccc2c1.Cl.Cl` (stereo not drawn) is reported as 4 to 9 µg/mL (resazurin; promastigote).
`CCCCCCCC/C=C\CCCCCCCCCCCCOP(=O)([O-])OCC[N+](C)(C)C` has an inhibition of 108% (resazurin; 50 µM, 72 h, promastigote).
The EC50 of `COc1ccccc1-c1n[nH]c2nc(NC3CCN(C(=O)Cc4ccc(OCCOCCNC(=O)OC(C)(C)C)cc4)CC3)ncc12` is reported as 4.51 µM (THP-1; intracellular, amastigote).
`CCCCCCCCCCCCCCCCOP(=O)([O-])OCC[N+](C)(C)C` gave an inhibition of 100% (resazurin; 25 µM, 72 h, promastigote).
`c1ccc(-c2nc(N3CCCC3)c3ccccc3n2)nc1` gave an IC50 of 2.5 µM (THP-1; intracellular, amastigote).
With `COc1ccccc1-c1n[nH]c2nc(N[C@H]3CC[C@H](NS(=O)(=O)CCCOCCOCCN)CC3)ncc12` the EC50 was 24.7 µM (THP-1; intracellular, amastigote).
